Consider 20 compounds from ChEMBL document CHEMBL1287804, “Synthesis, binding studies and molecular modeling of novel cannabinoid receptor ligands” (Bioorg Med Chem, 2010).

Calls of active or inactive are those of the source. The rule behind the calls is not given here.

Experiment [1] concerns the target T1, Cannabinoid receptor 1 (Homo sapiens, UniProt P21554). As to the kind of experiment: Displacement of [3H]-CP-55940 from human recombinant CB1 receptor expressed in HEK293 cells. It counts as cell-based. Put shortly: (§1)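 Radioligand binding with human recombinant CB1 and CB2 receptors. The highest concentration tested was 10 µM, and percent displacement was recorded at that concentration. IC50 and Ki were calculated for each receptor. The selectivity index is Ki(CB1)/Ki(CB2).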

Experiment [2] addresses T2, Fatty-acid amide hydrolase 1 (Rattus norvegicus) (UniProt P97612).
T2 sequence (whole entry): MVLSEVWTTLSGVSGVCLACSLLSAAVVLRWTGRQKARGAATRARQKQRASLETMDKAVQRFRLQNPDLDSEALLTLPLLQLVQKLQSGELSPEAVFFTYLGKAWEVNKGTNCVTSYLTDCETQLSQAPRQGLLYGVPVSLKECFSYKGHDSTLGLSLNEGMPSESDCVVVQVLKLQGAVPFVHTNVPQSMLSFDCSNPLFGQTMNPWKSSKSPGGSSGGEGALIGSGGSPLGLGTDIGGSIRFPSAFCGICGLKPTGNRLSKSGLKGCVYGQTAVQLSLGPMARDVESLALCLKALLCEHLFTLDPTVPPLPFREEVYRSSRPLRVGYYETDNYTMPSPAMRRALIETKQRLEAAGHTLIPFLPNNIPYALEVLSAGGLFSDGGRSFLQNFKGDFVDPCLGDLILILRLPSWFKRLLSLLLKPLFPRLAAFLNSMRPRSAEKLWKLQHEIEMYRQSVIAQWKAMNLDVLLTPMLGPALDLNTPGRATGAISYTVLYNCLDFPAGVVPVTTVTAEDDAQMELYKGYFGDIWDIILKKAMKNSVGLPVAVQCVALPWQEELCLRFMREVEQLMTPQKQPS
As to the kind of experiment: Inhibition of FAAH-mediated [14C]anandamide hydrolysis in rat brain membrane assessed as [14C]-ethanolamine production up to 50 uM after 30 mins by scintillation counting. It is filed as cell membranes.

Experiment [3] has as its target T3, Cannabinoid receptor 2 (Homo sapiens, UniProt P34972). As to the kind of experiment: Displacement of [3H]-CP-55940 from human recombinant CB2 receptor expressed in HEK293 cells. It is filed as cell-based. In outline:
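Radioligand binding assay on human recombinant CB2 receptor. The read-out was percent displacement of radioligand at the highest concentration tested. IC50 values were determined, and Ki values were calculated from them.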
A general note: Loss of bound radioactivity is the signal in a displacement assay; it reports binding, not function.

For experiment [4], the target named is T1, Cannabinoid receptor 1. Put plainly: Displacement of [3H]-CP-55940 from human recombinant CB1 receptor expressed in HEK293 cells at 10 uM. It is filed as cell-based. Put shortly: as §1
Experiment [5] concerns the target T3, Cannabinoid receptor 2. As to the kind of experiment: Displacement of [3H]-CP-55940 from human recombinant CB2 receptor expressed in HEK293 cells at 10 uM. It is filed as cell-based. In outline:
as §1

The species named for experiment [6] is Homo sapiens. Put plainly: Selectivity index, ratio of Ki for human recombinant CB1 receptor to Ki for human recombinant CB2 receptor. Put shortly:
as §1

T3 sequence (P34972 whole entry): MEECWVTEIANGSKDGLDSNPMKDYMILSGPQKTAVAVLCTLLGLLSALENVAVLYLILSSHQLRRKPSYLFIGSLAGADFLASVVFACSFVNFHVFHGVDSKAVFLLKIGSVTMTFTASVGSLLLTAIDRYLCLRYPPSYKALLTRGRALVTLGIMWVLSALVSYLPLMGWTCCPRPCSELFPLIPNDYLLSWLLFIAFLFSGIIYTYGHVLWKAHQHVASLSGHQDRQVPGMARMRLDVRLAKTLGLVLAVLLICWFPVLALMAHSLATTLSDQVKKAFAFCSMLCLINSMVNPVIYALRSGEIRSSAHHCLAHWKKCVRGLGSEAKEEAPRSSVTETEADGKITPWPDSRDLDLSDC
T1 sequence (P21554 whole entry): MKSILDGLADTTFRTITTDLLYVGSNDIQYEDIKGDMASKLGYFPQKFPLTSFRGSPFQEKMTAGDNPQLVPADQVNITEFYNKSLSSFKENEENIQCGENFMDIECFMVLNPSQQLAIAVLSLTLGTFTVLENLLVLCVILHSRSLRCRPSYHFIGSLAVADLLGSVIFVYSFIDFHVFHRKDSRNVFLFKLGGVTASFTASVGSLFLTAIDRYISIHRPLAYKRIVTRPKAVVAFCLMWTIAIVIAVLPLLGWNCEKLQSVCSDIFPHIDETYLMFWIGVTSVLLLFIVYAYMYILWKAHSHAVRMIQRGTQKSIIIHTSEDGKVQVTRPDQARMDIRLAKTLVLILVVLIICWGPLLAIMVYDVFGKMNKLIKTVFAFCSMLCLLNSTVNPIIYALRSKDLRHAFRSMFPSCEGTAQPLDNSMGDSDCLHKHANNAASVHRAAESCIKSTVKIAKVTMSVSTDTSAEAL

A word on the IC50: it is the concentration at which inhibition is half-maximal. What is called Ki is the equilibrium dissociation constant of an inhibitor or competing ligand from its target. As for `O=C(O)CCC(=O)/C=C/c1ccc2ccccc2c1`, the IC50 in experiment [1] and in experiment [3] was greater than 10 µM in each case. Besides, the Ki in experiment [1] and in experiment [3] was greater than 10 µM each time. Moreover, the inhibition result in experiment [2] was “inactive”. Further, the Activity is 11.8% in experiment [4] and 13.7% in experiment [5].

Take `O=C(CCC(=O)NCCO)CCc1ccc(-c2ccccc2)cc1`: the IC50 in experiment [1] is greater than 10 µM; in experiment [3], 8.85 µM. For the same compound, the Ki in experiment [1] was greater than 10 µM; in experiment [3], 2.25 µM. For the same compound, the inhibition result in experiment [2] was “inactive”. Also, the Ratio Ki in experiment [6] was greater than 4.44. Further, the Activity turned out to be 10.9% in experiment [4] and 53% in experiment [5].

Regarding `O=C(/C=C/c1ccc2ccccc2c1)CCCC(=O)NCCO`, the IC50 was greater than 10 µM in experiment [1] and 4.08 µM in experiment [3]. For the same compound, the Ki in experiment [1] was greater than 10 µM; in experiment [3], 1.03 µM. Besides, the inhibition result in experiment [2] was “inactive”. For the same compound, in experiment [6], the Ratio Ki was greater than 9.71. The figures for the Activity in experiment [4] and in experiment [5] were 4.58% and 72%, respectively.

With `C[C@H](CO)NC(=O)CCC(=O)/C=C/c1ccc2ccccc2c1`, the IC50 in experiment [1] and in experiment [3] was greater than 10 µM in each case. The Ki in experiment [1] and in experiment [3] was greater than 10 µM throughout. In addition, in experiment [2], the inhibition result is “inactive”. For the same compound, the Activity is 2.48% in experiment [4] and 38.3% in experiment [5].

Turning to `O=C(/C=C/c1ccc2ccccc2c1)CCC(=O)Nc1ccc(O)cc1`, the IC50 in experiment [1] and in experiment [3] was greater than 10 µM each time. Moreover, the Ki in experiment [1] and in experiment [3] was greater than 10 µM each time. For the same compound, in experiment [2], the inhibition result is “inactive”. Also, the Activity in experiment [4] and in experiment [5] was less than 50% in each case.

For the compound `C[C@@H](CO)NC(=O)CCCC(=O)/C=C/c1ccc2ccccc2c1`, the IC50 in experiment [1] and in experiment [3] was greater than 10 µM throughout. The Ki in experiment [1] and in experiment [3] was greater than 10 µM in each case. Also, the inhibition result in experiment [2] is “inactive”. Further, the Activity in experiment [4] was greater than 10%; in experiment [5] it was 37.7%.

Consider `O=C(/C=C/c1ccc2ccccc2c1)CCC(=O)NCCO`, for which the IC50 was greater than 10 µM in experiment [1] and 1 µM in experiment [3]. Moreover, the values for the Ki in experiment [1] and in experiment [3] were greater than 10 µM and 1.03 µM, respectively. Moreover, in experiment [2], the inhibition entry is “inactive”. Moreover, in experiment [6], the Ratio Ki is greater than 4.41. Moreover, the values for the Activity in experiment [4] and in experiment [5] were 0% and 56.5%, respectively.

With `O=C(/C=C/c1ccc2ccccc2c1)CCC(=O)NC1CC1`, the IC50 in experiment [1] and in experiment [3] was greater than 10 µM in each case. Moreover, the Ki in experiment [1] and in experiment [3] was greater than 10 µM each time. In experiment [2], the inhibition result was “inactive”. Moreover, the Activity in experiment [4] amounted to 3.25%; in experiment [5], 35.6%.

As for `O=C(/C=C/c1ccc2ccccc2c1)CCCC(=O)N1CCCCC1`, the IC50 in experiment [1] and in experiment [3] was greater than 10 µM each time. For the same compound, the Ki in experiment [1] and in experiment [3] was greater than 10 µM throughout. Further, the inhibition result in experiment [2] was “inactive”. In addition, the figures for the Activity in experiment [4] and in experiment [5] were 34% and 36.8%, respectively.

As for `O=C(/C=C/c1ccc2ccccc2c1)CCC(=O)N1CCCCC1`, the half-maximal inhibitory concentration (IC50) in experiment [1] and in experiment [3] was greater than 10 µM in each case. Besides, the Ki in experiment [1] and in experiment [3] was greater than 10 µM throughout. For the same compound, the inhibition entry in experiment [2] is “inactive”. Besides, the Activity in experiment [4] and in experiment [5] was less than 50% each time.

Take `O=C(CCC(=O)N1CCOCC1)c1ccc(-c2ccccc2)cc1`: the IC50 in experiment [1] and in experiment [3] was greater than 10 µM throughout. Besides, the Ki in experiment [1] and in experiment [3] was greater than 10 µM in each case. For the same compound, the inhibition entry in experiment [2] was “inactive”. The Activity in experiment [4] turned out to be 12.2%; in experiment [5], 14.9%.

As for `COc1ccc(/C=C/C(=O)CCC(=O)Nc2ccc(O)cc2)cc1`, the IC50 in experiment [1] and in experiment [3] was greater than 10 µM in each case. Moreover, the Ki in experiment [1] and in experiment [3] was greater than 10 µM in each case. For the same compound, in experiment [2], the inhibition result was “inactive”. The Activity in experiment [4] and in experiment [5] was less than 50% throughout.

`CCOC(=O)CNC(=O)CCC(=O)/C=C/c1ccc2ccccc2c1`: the IC50 in experiment [1] was greater than 10 µM; in experiment [3], 9.82 µM. In addition, the Ki in experiment [1] was greater than 10 µM; in experiment [3] it was 2.5 µM. Besides, in experiment [2], the inhibition result is “inactive”. In addition, the Ratio Ki in experiment [6] was greater than 4. In addition, the Activity was 5.73% in experiment [4] and 54.6% in experiment [5].

On to `O=C(/C=C/c1ccc2ccccc2c1)CCCC(=O)NC1CC1`, for which the results for the IC50 in experiment [1] and in experiment [3] were greater than 10 µM and 8.02 µM, respectively. Further, the Ki in experiment [1] is greater than 10 µM; in experiment [3], 2.04 µM. Besides, in experiment [2], the inhibition entry was “inactive”. Moreover, in experiment [6], the Ratio Ki is greater than 4.9. Moreover, the Activity in experiment [4] came to 15.3%; in experiment [5], 56.7%.

Consider `COc1ccc(/C=C/C(=O)CCC(=O)NCCO)cc1OC`, for which the half-inhibitory concentration (IC50) in experiment [1] and in experiment [3] was greater than 10 µM in each case. The Ki in experiment [1] and in experiment [3] was greater than 10 µM each time. The inhibition result in experiment [2] is “inactive”. Moreover, the Activity in experiment [4] and in experiment [5] was less than 50% each time.

Regarding `COc1ccc(/C=C/C(=O)CCC(=O)N2CCCCC2)cc1OC`, the IC50 in experiment [1] and in experiment [3] was greater than 10 µM in each case. Moreover, the Ki in experiment [1] and in experiment [3] was greater than 10 µM in each case. Further, in experiment [2], the inhibition entry was “inactive”. Also, the Activity in experiment [4] was less than 50%; in experiment [5], 50%.

For the compound `CCOC(=O)CNC(=O)CCCC(=O)/C=C/c1ccc2ccccc2c1`, the IC50 in experiment [1] and in experiment [3] was greater than 10 µM throughout. The Ki in experiment [1] and in experiment [3] was greater than 10 µM throughout. For the same compound, in experiment [2], the inhibition result was “inactive”. Besides, the figures for the Activity in experiment [4] and in experiment [5] were 41.5% and 41.7%, respectively.

Turning to `O=C(/C=C/c1ccc2ccccc2c1)CCC(=O)N(CCO)CCO`, the IC50 in experiment [1] and in experiment [3] was greater than 10 µM throughout. For the same compound, the Ki in experiment [1] and in experiment [3] was greater than 10 µM each time. In addition, the inhibition entry in experiment [2] was “inactive”. In addition, the Activity was found to be 1.81% in experiment [4] and 27.3% in experiment [5].

With `O=C(/C=C/c1ccc(-c2ccccc2)cc1)CCC(=O)NCCO`, the IC50 in experiment [1] and in experiment [3] was greater than 10 µM in each case. The Ki in experiment [1] and in experiment [3] was greater than 10 µM each time. Further, the inhibition result in experiment [2] is “inactive”. In addition, the values for the Activity in experiment [4] and in experiment [5] were 5.25% and 46.1%, respectively.

For the compound `O=C(O)CCCC(=O)/C=C/c1ccc2ccccc2c1`, the IC50 in experiment [1] and in experiment [3] was greater than 10 µM each time. Also, the Ki in experiment [1] and in experiment [3] was greater than 10 µM in each case. For the same compound, the inhibition entry in experiment [2] is “inactive”. Further, the Activity in experiment [4] worked out at 21.5%; in experiment [5], 23.4%.
